Laboratory results reported in the M2OR odorant receptor database.
Residue numbers refer to the chain shown, from its start.

Assays:
Details in all cases: stereoisomer not certain
[1] = biological target: T1, OR5K1 (Homo sapiens) (UniProt Q8NHB7)
T1 sequence (whole entry): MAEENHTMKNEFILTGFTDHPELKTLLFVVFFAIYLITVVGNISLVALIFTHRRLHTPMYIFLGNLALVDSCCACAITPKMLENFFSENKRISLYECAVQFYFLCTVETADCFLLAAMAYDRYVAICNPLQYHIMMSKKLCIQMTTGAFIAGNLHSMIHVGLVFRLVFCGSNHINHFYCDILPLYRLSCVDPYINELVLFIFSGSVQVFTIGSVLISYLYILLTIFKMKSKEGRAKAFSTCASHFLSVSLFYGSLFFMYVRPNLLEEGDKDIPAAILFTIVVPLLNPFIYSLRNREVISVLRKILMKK
In short: (§1)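 Values were gathered from published papers (main text and supplementary material), with extra details requested from the original authors when needed, and checked for typos and inconsistencies. Each receptor–molecule pair is called responsive (active) if the original authors judged the measured signal statistically different from baseline, and non-responsive (inactive) otherwise. Assay methods varied by source, often transient mammalian cell-line luciferase assays. Recorded details include cell line, G-protein, co-transfected protein and tags.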

[2] = system: T2, OR5H1
T2 sequence (whole entry): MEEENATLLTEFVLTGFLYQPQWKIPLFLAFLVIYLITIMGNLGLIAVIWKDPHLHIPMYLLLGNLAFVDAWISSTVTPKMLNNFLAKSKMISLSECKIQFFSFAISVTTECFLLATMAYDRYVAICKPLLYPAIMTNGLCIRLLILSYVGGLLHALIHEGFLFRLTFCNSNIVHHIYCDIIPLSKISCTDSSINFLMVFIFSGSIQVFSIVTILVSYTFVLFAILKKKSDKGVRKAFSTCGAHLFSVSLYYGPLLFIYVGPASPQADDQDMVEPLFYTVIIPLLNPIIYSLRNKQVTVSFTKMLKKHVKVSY
In short: as §1

[3] = system: T3, OR5H2
T3 sequence (whole entry): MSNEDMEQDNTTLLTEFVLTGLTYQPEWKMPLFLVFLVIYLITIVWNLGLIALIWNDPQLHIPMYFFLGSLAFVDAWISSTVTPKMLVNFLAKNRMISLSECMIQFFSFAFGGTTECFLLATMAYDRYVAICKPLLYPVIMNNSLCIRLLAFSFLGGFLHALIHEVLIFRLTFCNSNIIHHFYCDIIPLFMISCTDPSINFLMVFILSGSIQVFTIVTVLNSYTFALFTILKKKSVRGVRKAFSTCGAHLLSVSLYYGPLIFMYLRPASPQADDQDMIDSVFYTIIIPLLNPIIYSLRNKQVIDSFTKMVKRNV
In short: as §1

[4] = biological target: T4, OR5H6 (Homo sapiens) (UniProt Q8NGV6)
T4 sequence (whole entry): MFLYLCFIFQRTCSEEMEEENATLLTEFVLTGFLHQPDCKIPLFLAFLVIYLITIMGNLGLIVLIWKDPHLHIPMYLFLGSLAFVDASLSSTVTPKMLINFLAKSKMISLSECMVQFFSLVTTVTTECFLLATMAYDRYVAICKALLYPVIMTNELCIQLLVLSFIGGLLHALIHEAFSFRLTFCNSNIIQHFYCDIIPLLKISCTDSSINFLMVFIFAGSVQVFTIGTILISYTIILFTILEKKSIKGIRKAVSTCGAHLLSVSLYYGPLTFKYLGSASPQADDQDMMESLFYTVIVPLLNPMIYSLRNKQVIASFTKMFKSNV
In short: as §1

[5] = biological target: T5, OR5I1 (Homo sapiens) (UniProt Q13606)
T5 sequence (whole entry): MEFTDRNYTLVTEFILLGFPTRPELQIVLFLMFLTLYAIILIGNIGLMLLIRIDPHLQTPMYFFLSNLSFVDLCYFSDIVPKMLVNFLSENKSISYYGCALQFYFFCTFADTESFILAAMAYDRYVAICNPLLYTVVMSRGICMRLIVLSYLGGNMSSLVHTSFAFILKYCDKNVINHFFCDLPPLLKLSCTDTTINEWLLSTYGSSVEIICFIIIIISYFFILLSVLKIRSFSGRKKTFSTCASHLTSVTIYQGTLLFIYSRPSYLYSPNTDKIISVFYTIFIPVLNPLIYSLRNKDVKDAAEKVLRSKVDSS
In short: as §1

[6] = biological target: T6, OR5J2 (Homo sapiens) (UniProt Q8NH18)
T6 sequence (whole entry): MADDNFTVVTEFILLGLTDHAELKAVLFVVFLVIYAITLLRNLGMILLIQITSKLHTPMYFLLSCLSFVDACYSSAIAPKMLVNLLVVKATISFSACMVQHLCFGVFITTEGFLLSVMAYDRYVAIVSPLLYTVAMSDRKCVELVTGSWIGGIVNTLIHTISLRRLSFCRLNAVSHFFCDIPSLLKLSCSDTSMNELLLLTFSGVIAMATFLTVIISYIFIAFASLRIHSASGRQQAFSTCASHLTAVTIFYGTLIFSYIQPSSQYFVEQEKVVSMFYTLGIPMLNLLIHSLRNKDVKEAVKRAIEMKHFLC
In short: as §1

[7] = biological target: T7, OR5K2 (Homo sapiens) (UniProt Q8NHB8)
T7 sequence (whole entry): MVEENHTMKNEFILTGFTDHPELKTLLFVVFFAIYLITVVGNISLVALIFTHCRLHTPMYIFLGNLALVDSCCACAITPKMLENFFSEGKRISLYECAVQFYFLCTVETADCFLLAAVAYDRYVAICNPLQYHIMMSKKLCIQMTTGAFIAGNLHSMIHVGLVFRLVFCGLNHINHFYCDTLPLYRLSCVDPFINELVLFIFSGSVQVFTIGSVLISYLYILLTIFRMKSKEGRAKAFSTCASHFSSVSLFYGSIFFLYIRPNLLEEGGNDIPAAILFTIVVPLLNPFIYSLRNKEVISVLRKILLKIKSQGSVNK
In short: as §1

[8] = system: T8, OR5K2 L197M
T8 sequence (whole entry): T7 sequence (whole entry) with L197M
In short: as §1

[9] = system: OR5K1 F62L
In short: as §1

Measured: odorant receptor agonist call

Sequence of OR5K1 F62L (as listed by the source, stated change not applied): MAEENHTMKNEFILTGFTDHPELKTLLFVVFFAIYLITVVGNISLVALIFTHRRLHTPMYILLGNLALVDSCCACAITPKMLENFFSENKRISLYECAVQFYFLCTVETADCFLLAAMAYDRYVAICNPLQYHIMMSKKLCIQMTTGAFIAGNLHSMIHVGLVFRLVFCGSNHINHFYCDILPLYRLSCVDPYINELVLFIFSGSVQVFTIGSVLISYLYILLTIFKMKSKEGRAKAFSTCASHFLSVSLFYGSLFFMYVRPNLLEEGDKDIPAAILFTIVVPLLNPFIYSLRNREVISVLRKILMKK

CC=CC(=O)C1=C(C)CCCC1(C)C
inactive: [1]

CC1=NC(C)C(C)S1 (stereo unspecified)
inactive: [2] | [3] | [4] | [5] | [6] | [7] | [8]
active: [1]

CCCCC=CC=O
inactive: [1]

CC1=C(O)C(=O)C(C)O1 (stereo unspecified)
inactive: [2] | [3] | [4] | [5] | [6] | [1] | [7] | [8]

CCCCC1OC(=O)CC1C (stereo unspecified)
inactive: [1]

Cc1cnc(C)c(C)n1
active: [1] | [9]
inactive: [2] | [3] | [4] | [5] | [6] | [7] | [8]

CCCCCC(=O)C(C)C(C)=O (stereo unspecified)
inactive: [3] | [4] | [6] | [1] | [7]

CCCCC(S)C(C)CO (stereo unspecified)
inactive: [3] | [4] | [6] | [1] | [7]

CCC1OC(C)=C(O)C1=O (stereo unspecified)
inactive: [2] | [3] | [4] | [5] | [6] | [1] | [7] | [8]

CC(=O)C1=NCCS1
inactive: [1]

CCC(=O)O
inactive: [1]

CCOC(=O)C(C)C
inactive: [1]

Cc1cccc(O)c1
inactive: [1]

CCCCCC(S)C(C)CO (stereo unspecified)
inactive: [3] | [4] | [6] | [1] | [7]

CCOC(=O)c1ccccc1
inactive: [1]
